Values joined by “and” are separate entries in the source; they are usually repeats but may differ in a detail not shown here. Equal entries are not always repeated. Positions of bridges follow the written chain, without caps; N, C: chain ends. Non-standard residues stand in square brackets, D forms with d. Residues, ends and D or L forms follow the SMILES beside them. dPhe(4-Cl) = N[C@H](Cc1ccc(Cl)cc1)C(=O)O; d2Nal = N[C@H](Cc1ccc2ccccc2c1)C(=O)O; d3Pal = N[C@H](Cc1cccnc1)C(=O)O
Columns and labels:
Assay type in all cases: functional
[1] = tested on: Rattus norvegicus; assay: In vivo antiovulatory assay (AOA) carried out in rats injected sc
Summary of the method: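 Antiovulatory assay following Corbin and Beattie. Cycling rats injected sc at noon on proestrus with peptide dissolved in saline (200 μL). Dose in micrograms; read-out is the number of rats ovulating out of the total.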

[2] = organism: Rattus norvegicus; assay: Effect on GnRH-induced LH secretion in intact male rats at 100 ug of compound along with 50 ng of GnRH; ng of LH/mL
Summary of the method: (§1)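 Intact adult male Sprague-Dawley rats. Antagonist injected iv into the jugular vein (1 mL) under ether, immediately before GnRH. Peptide dissolved in 2 N HOAc, then diluted in 0.1% BSA-0.04 M phosphate buffer pH 7.4. Blood taken 10 min after injection. Plasma LH in ng/mL ± SEM, six rats per treatment.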

[3] = organism: Rattus norvegicus; assay: Effect on GnRH-induced LH secretion in intact male rats at 25 ug of compound along with 50 ng of GnRH; ng of LH/mL; summary of the method: as §1
[4] = tested on: Rattus norvegicus; assay: Effect of oral administration of compound (3 mg) on LH secretion by castrated male rats; ng of LH/mL
Summary of the method: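 Adult Sprague-Dawley male rats, castrated under light ether anesthesia 7-10 days before assay. Peptide dissolved in 2 N HOAc, then diluted in 0.1% BSA-0.04 M phosphate buffer pH 7.4. Given by gavage tube (0.5 mL) under ether. Blood sampled before treatment and 5 h after. Plasma LH in ng/mL, mean ± SEM, five rats per treatment.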

CC(=O)N[C@H](Cc1ccc2ccccc2c1)C(=O)N[C@H](Cc1ccc(Cl)cc1)C(=O)N[C@H](Cc1cccnc1)C(=O)N[C@H]1CSSC[C@@H](C(N)=O)NC(=O)[C@@H]2CCCN2C(=O)[C@H](CCCNC(=N)N)NC(=O)[C@H](CC(C)C)NC(=O)[C@@H](Cc2cccnc2)NC(=O)[C@H](CCCNC(=N)N)NC1=O (Ac-[d2Nal][dPhe(4-Cl)][d3Pal]CR[d3Pal]LRPC-NH2; disulfide 4-10)
Dose [1]: 10 µg and 25 µg
Activity [2]: 1.4
Activity [3]: 1.62
Activity [4]: 8.31

Source: ChEMBL document CHEMBL1124067, “Design of potent cyclic gonadotropin releasing hormone antagonists” (J Med Chem, 1988)
